Measurements as given in ChEMBL document CHEMBL5661979, “Pharmacological inhibition of BMK1 suppresses tumor growth through promyelocytic leukemia protein” (Cancer Cell, 2010).
Activity calls are given as the source filed them. The rule behind the calls is not given here.

Key:
[1] = Inhibition of MAP3K5/MAP3K6/MAP3K15 in human HeLa cells lysate pre incubated for 15 mins followed by ATP acyl phosphate probe addition and measured after 10 mins by LC-MS/MS analysis; assay type: subcellular
[2] = MRT in Sprague-Dawley rat at 1 mg/kg, iv measured up to 8 hrs by LC-MS/MS analysis; assay type: ADME, organism-based; conditions: in vivo
[3] = target: Protein kinase C theta type (Homo sapiens, UniProt Q04759); experiment: Inhibition of PKCtheta in human HeLa cells lysate at 10 uM pre incubated for 15 mins followed by ATP acyl phosphate probe addition and measured after 10 mins by LC-MS/MS analysis relative to control; assay type: subcellular; conditions: time 25.0 min
Lewis lung carcinoma = experiment: Antitumor activity against PML knock down mouse LL2 cells transfected with ad-PML allografted in C57Bl/6 mouse assessed as reduction tumor growth at 50 mg/kg, ip administered on day 8 post implantation measured after 20 days; conditions: time 12.0 day
[4] = target: T1, Serine/threonine-protein kinase 4 (Homo sapiens) (UniProt Q13043); experiment: Inhibition of MST1 in human HeLa cells lysate at 2 uM pre incubated for 15 mins followed by ADP acyl phosphate probe addition and measured after 10 mins by LC-MS/MS analysis relative to control; assay type: subcellular; conditions: time 25.0 min
T1 sequence (whole entry): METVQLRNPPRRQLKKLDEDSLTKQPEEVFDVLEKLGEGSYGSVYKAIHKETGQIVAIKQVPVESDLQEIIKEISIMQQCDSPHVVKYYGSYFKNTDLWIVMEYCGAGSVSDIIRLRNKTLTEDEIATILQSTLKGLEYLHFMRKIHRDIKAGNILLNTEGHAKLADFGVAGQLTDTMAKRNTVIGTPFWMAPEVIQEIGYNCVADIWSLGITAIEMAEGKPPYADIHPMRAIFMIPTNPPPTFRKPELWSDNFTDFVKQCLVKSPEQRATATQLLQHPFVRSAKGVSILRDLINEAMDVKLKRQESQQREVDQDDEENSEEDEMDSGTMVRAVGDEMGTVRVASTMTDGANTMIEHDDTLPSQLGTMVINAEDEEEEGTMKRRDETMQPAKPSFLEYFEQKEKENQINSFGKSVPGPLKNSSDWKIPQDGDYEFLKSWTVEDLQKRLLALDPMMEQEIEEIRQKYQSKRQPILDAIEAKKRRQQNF

[5] = target: Cyclin-dependent kinase 9 (Homo sapiens, UniProt P50750); experiment: Inhibition of CDK9 in human HeLa cells lysate pre incubated for 15 mins followed by ADP acyl phosphate probe addition and measured after 10 mins by LC-MS/MS analysis; assay type: subcellular
Procedure, shortened: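 KiNativ profiling in HeLa lysate (5 mg/mL total protein). Lysate incubated 15 min with inhibitor at 50, 10, 2, 0.8 or 0 μM. ATP or ADP acylphosphate probe then added (5 μM final) and reacted 10 min. Reaction stopped with urea and analysed by targeted MS, using up to four fragment ions per kinase peptide-probe conjugate. % inhibition taken against untreated lysate. Run in duplicate.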

[6] = target: T2, STE20-related kinase adapter protein beta (Homo sapiens) (UniProt Q9C0K7); experiment: Inhibition of ALS2CR2 in human HeLa cells lysate at 2 uM pre incubated for 15 mins followed by ADP acyl phosphate probe addition and measured after 10 mins by LC-MS/MS analysis relative to control; assay type: subcellular; conditions: time 25.0 min
T2 sequence (whole entry): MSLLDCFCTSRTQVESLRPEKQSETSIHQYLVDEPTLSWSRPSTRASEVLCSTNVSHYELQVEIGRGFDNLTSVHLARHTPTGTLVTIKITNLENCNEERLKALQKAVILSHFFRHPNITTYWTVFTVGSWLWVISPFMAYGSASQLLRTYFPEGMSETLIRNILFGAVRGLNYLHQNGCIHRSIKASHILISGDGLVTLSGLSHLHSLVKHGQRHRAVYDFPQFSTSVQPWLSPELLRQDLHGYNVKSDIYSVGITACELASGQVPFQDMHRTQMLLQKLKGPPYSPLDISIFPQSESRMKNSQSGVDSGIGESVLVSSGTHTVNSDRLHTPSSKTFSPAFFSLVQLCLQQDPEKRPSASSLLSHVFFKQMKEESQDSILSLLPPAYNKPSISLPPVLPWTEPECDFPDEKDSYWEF
Procedure, shortened: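 HeLa cell lysates (5 mg/mL total protein) were preincubated with inhibitor at 0, 0.8, 2, 10 or 50 μM for 15 min. ATP or ADP acylphosphate probe was then added (5 μM final) for 10 min, and reactions were stopped with urea. Up to four fragment ions per kinase probe-peptide were quantified by targeted MS. % inhibition was taken relative to untreated lysate. Run in duplicate.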

[7] = Inhibition of SRC/FYN/YES in human HeLa cells lysate at 50 uM pre incubated for 15 mins followed by ATP acyl phosphate probe addition and measured after 10 mins by LC-MS/MS analysis relative to control; conditions: 25 min, condition cancer
[8] = target: Mitogen-activated protein kinase kinase kinase 20 (Homo sapiens, UniProt Q9NYL2); experiment: Inhibition of ZAK in human HeLa cells lysate at 2 uM pre incubated for 15 mins followed by ATP acyl phosphate probe addition and measured after 10 mins by LC-MS/MS analysis relative to control; assay type: subcellular; conditions: time 25.0 min
[9] = target: Mitogen-activated protein kinase 4 (Homo sapiens, UniProt P31152); experiment: Inhibition of ERK4 in human HeLa cells lysate at 50 uM pre incubated for 15 mins followed by ATP acyl phosphate probe addition and measured after 10 mins by LC-MS/MS analysis relative to control; assay type: subcellular; conditions: time 25.0 min
[10] = Inhibition of KHS1/2 in human HeLa cells lysate at 50 uM pre incubated for 15 mins followed by ATP acyl phosphate probe addition and measured after 10 mins by LC-MS/MS analysis relative to control; conditions: 25 min, condition cancer
[11] = target: Phosphatidylinositol 5-phosphate 4-kinase type-2 beta (Homo sapiens) (UniProt P78356); experiment: Inhibition of PIP5K2B in human HeLa cells lysate at 2 uM pre incubated for 15 mins followed by ATP acyl phosphate probe addition and measured after 10 mins by LC-MS/MS analysis relative to control; assay type: subcellular; conditions: time 25.0 min
[12] = target: Tyrosine-protein kinase CSK (Homo sapiens, UniProt P41240); experiment: Inhibition of CSK in human HeLa cells lysate at 50 uM pre incubated for 15 mins followed by ATP acyl phosphate probe addition and measured after 10 mins by LC-MS/MS analysis relative to control; assay type: subcellular; conditions: time 25.0 min
[13] = target: Ribosomal protein S6 kinase alpha-1 (Homo sapiens, UniProt Q15418); experiment: Inhibition of RSK1 domain 2 K1 site in human HeLa cells lysate pre incubated for 15 mins followed by ADP acyl phosphate probe addition and measured after 10 mins by LC-MS/MS analysis; assay type: subcellular
[14] = Toxicity in C57Bl/6 mouse assessed as effect on albumin level at 50 mg/kg, ip for 14 days (reference value: 3 g/dl); assay type: organism-based; conditions: in vivo, 336 h, time 14 day

Sequence of Ribosomal protein S6 kinase alpha-1 (Q15418 whole entry, the tested form may be a part): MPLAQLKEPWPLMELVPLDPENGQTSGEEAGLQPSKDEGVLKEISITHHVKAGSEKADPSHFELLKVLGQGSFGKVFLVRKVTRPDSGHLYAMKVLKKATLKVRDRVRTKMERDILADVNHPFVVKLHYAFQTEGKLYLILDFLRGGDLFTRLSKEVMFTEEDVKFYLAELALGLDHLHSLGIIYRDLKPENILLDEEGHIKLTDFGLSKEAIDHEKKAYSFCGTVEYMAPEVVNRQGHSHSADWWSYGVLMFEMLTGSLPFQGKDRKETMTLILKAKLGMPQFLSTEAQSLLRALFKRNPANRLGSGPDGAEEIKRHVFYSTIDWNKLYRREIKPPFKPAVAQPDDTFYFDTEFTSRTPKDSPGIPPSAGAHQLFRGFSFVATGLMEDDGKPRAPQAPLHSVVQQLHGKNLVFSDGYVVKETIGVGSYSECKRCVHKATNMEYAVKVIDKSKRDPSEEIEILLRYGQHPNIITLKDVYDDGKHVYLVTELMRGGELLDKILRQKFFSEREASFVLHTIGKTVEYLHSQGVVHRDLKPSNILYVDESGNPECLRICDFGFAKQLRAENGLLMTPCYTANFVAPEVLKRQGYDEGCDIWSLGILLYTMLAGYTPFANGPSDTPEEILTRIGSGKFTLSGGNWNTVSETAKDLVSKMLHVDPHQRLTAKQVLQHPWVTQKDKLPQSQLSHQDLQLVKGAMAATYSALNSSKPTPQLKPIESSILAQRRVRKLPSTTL
Sequence of Mitogen-activated protein kinase kinase kinase 20 (Q9NYL2 2-800 limits assumed): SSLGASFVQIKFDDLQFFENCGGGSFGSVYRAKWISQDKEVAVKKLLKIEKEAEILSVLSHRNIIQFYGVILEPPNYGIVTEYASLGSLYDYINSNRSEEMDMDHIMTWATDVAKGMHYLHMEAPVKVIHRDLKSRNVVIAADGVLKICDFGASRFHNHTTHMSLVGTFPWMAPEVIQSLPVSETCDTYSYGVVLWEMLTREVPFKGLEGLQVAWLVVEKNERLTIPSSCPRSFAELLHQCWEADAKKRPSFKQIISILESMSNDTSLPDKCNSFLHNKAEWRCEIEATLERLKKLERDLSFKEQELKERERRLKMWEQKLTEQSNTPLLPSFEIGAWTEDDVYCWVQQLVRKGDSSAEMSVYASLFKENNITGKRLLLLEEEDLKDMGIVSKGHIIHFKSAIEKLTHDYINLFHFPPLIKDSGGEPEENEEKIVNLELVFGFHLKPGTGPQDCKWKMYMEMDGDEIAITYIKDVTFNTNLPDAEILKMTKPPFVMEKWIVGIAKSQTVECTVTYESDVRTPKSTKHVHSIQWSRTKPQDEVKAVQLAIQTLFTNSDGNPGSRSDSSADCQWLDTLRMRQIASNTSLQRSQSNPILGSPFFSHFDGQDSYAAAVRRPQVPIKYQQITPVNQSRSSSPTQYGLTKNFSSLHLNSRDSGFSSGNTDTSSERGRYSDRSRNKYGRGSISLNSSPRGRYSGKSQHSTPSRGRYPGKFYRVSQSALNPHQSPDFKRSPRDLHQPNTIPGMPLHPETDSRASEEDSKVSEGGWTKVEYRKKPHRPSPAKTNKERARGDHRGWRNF
Sequence of Protein kinase C theta type (Q04759 whole entry, looked up): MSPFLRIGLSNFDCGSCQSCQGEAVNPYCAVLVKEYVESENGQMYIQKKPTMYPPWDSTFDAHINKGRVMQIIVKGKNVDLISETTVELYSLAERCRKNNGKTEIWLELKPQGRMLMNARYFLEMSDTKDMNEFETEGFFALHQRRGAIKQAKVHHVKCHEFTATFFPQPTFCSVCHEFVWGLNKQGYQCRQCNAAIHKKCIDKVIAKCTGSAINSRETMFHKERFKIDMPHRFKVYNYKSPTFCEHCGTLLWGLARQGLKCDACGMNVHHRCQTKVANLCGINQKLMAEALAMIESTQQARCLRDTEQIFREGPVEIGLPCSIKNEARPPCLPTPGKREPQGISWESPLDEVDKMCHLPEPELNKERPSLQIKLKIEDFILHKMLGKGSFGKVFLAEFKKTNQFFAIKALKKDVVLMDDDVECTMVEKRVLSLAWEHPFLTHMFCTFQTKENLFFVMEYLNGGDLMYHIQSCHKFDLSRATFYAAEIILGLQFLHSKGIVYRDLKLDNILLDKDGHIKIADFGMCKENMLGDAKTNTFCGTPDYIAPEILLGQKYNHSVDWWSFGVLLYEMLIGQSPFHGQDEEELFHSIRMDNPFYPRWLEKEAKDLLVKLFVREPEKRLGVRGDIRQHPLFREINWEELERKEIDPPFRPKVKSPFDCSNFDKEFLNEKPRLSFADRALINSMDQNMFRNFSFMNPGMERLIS
Sequence of Cyclin-dependent kinase 9 (P50750 whole entry, the tested form may be a part): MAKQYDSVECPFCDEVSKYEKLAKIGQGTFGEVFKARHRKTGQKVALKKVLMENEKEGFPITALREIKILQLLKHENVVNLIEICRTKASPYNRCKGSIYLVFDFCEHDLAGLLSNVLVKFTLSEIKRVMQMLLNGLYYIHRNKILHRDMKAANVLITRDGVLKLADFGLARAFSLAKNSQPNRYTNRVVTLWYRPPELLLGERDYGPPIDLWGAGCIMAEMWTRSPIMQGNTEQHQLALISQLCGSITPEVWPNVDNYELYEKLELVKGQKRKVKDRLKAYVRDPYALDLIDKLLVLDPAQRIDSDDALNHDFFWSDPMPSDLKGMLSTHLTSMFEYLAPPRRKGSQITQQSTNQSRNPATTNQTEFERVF
Sequence of Mitogen-activated protein kinase 4 (P31152 whole entry): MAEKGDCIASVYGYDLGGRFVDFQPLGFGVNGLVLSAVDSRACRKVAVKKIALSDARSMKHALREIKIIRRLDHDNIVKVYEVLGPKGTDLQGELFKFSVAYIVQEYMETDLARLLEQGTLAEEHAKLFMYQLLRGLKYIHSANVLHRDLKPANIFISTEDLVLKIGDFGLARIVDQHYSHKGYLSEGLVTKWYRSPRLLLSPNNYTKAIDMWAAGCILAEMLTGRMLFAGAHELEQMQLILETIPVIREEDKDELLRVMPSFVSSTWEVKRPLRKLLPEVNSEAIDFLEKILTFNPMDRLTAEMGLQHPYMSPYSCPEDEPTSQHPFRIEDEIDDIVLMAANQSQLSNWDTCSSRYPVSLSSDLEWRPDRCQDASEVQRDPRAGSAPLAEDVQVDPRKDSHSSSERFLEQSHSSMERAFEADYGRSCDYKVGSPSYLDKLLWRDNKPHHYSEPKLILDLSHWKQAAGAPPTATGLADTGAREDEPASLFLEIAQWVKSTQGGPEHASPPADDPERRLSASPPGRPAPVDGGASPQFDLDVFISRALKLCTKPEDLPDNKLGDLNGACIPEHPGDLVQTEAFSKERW
Sequence of Phosphatidylinositol 5-phosphate 4-kinase type-2 beta (Homo sapiens) (P78356 whole entry): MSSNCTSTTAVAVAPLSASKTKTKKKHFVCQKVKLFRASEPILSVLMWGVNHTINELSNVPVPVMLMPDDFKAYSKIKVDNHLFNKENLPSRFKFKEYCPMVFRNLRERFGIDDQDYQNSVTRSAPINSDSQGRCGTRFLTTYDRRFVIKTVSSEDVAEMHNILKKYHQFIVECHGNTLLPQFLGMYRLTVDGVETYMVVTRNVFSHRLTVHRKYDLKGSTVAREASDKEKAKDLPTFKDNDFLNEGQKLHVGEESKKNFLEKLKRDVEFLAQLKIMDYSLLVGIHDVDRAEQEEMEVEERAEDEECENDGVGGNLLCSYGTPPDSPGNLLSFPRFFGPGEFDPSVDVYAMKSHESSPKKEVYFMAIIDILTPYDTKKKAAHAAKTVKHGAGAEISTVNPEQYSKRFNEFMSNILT
Sequence of Tyrosine-protein kinase CSK (P41240 2-450 limits assumed): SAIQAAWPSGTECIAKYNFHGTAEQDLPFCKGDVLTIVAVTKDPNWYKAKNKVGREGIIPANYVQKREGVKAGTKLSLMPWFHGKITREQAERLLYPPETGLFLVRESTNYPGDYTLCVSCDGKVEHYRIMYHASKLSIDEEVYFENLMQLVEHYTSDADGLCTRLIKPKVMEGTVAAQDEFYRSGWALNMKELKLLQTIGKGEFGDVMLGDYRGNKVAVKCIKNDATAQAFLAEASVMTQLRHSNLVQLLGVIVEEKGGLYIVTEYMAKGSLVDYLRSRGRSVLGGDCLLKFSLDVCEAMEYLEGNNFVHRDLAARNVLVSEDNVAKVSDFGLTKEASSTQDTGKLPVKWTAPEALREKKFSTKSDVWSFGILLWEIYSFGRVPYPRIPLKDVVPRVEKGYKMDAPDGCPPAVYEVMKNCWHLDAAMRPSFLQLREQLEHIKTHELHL

With CCOc1cc(N2CCC(O)CC2)ccc1Nc1ncc2c(n1)N(C)c1ccccc1C(=O)N2C the IC50 [1] was greater than 50 µM, the MRT [2] was 2.2 h and the inhibition [3] was 12.4%. The Activity (Lewis lung carcinoma) was “Active”, the inhibition [4] was 30.6% and the IC50 [5] was greater than 50 µM. The inhibition [6] was 17%, the inhibition at 50 µM [7] was -27.1% and the inhibition [8] was 31.5%. For the same molecule, the inhibition [9] was 28.7%, the inhibition at 50 µM [10] was 2.5% and the inhibition [11] was -2.7%. It also gave an inhibition [12] of 0.9%, an IC50 [13] of 29 µM and an Activity [14] of 3.3 g/dL.
